ChEMBL document CHEMBL1148393, “SAR studies of dihydro-beta-agarofuran sesquiterpenes as inhibitors of the multidrug-resistance phenotype in a Leishmania tropica line overexpressing a P-glycoprotein-like transporter” (J Med Chem, 2004)

Assays:
[1] = system: Leishmania tropica; experiment: Percentage of growth inhibition of wild type Leishmania tropica lines at 7 uM; Value ranges from 0 to 6%; format: functional
In short: (§1)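 Intrinsic toxicity on the wild-type L. tropica LRC clone, with no DNM present. Log-phase promastigotes were plated at 3 × 10⁵ cells/well in RPMI 1640-modified medium with 20% FBS, with sesquiterpene diluted from DMSO stocks, for 72 h at 28 °C. MTT was added for 4 h, then 20% SDS, and A540 read. Percent growth inhibition is taken against untreated control absorbance.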

[2] = system: Leishmania tropica; experiment: Percentage of growth inhibition of wild type Leishmania tropica lines at 3 uM; Value ranges from 0 to 6%; format: functional; in short: as §1
[3] = system: Leishmania tropica; experiment: Percentage of growth inhibition of multidrug resistance Leishmania tropica Lines at 7 uM.; format: functional
In short: (§2)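 Log-phase MDR promastigotes were plated at 3 × 10⁵ cells/well in RPMI 1640-modified medium with 20% FBS and 150 µM DNM. Sesquiterpenes (DMSO stocks diluted in medium) were added and cells kept 72 h at 28 °C. MTT was added for 4 h, formazan dissolved in 20% SDS and A540 read. Growth inhibition is relative to DNM-treated controls without modulator.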

[4] = system: Leishmania tropica; experiment: Percentage of growth inhibition of multidrug resistance Leishmania tropica Lines at 1 uM; format: functional; in short: as §2
[5] = system: Leishmania tropica; experiment: (§3) Percentage of growth inhibition of wild type Leishmania tropica lines at 15 uM; format: functional
In short: (§4)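 WT L. tropica LRC-strain promastigotes (log phase, RPMI 1640-modified medium + 20% heat-inactivated FBS, 28 °C) seeded at 3 × 10⁵ cells/well and exposed without DNM to sesquiterpenes diluted from DMSO stocks. After 72 h at 28 °C, MTT (5 mg/mL in PBS) was added for 4 h, formazan dissolved in 20% SDS, A540 read. Growth inhibition (%) calculated relative to untreated control absorbance.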

[6] = system: Leishmania tropica; experiment: Percent growth inhibition of wild type Leishmania tropica at 1 uM; format: functional; in short: as §1
[7] = system: Leishmania tropica; experiment: Percentage of growth inhibition of multidrug resistance Leishmania tropica Lines at 3 uM; format: functional; in short: as §2
[8] = system: Leishmania tropica; experiment: Percentage of growth inhibition of multidrug resistance Leishmania tropica Lines at 15 uM; format: functional; in short: as §2
[9] = system: Leishmania tropica; experiment: Percentage of growth inhibition of wild type Leishmania tropica Lines at 3 uM.; format: functional; in short: as §1
[10] = system: Leishmania tropica; experiment: Percentage of growth inhibition of multidrug resistance Leishmania tropica Lines at 7 uM; Value ranges from 0 to 6%; format: functional; in short: as §2
[11] = system: Leishmania tropica; experiment: Percentage of growth inhibition of multidrug resistance Leishmania tropica Lines at 15 uM; Value ranges from 0 to 6%; format: functional; in short: as §2
[12] = system: Leishmania tropica; experiment: Percentage of growth inhibition of multidrug resistance Leishmania tropica Lines at 1 uM.; format: functional; in short: as §2
[13] = system: Leishmania tropica; experiment: Percentage of growth inhibition of wild type Leishmania tropica Lines at 7 uM.; format: functional; in short: as §1
[14] = system: Leishmania tropica; experiment: as §3; format: functional; in short: as §1; remark: listed apart in the source
[15] = system: Leishmania tropica; experiment: Percentage of growth inhibition of multidrug resistance Leishmania tropica Lines at 3 uM.; format: functional; in short: as §2
[16] = system: Leishmania tropica; experiment: Concentration required to inhibit the growth of multidrug resistance Leishmania tropica Line in the presence of DNM at 15 uM; format: functional, organism-based
[17] = system: Leishmania tropica; experiment: Ratio of IC50 of the multidrug resistance Leishmania tropica Line to that of IC50 of the wild type line at 7 uM; format: functional
In short: (§5)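 Resistance index is the DNM IC50 in the MDR L. tropica line divided by the DNM IC50 in the wild-type line. MDR IC50s were obtained with sesquiterpene at 7 or 15 µM. Growth was read by 72 h MTT assay at 28 °C. Data are from three independent experiments.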

[18] = system: Leishmania tropica; experiment: Concentration required to inhibit the growth of multidrug resistance Leishmania tropica Line in the presence of DNM at 7 uM; format: functional, organism-based
[19] = system: Leishmania tropica; experiment: Percentage of growth inhibition of wild type Leishmania tropica Lines at 7 uM; format: functional; in short: as §4
[20] = system: Leishmania tropica; experiment: Ratio of IC50 of the multidrug resistance Leishmania tropica Line to that of IC50 of the wild type line at 15 uM; format: functional; in short: as §5
[21] = system: Leishmania tropica; experiment: Percentage of growth inhibition of wild type Leishmania tropica Lines at 3 uM; format: functional; in short: as §4

Row | Structure (SMILES) | inhibition at 7 µM [3] [%] | inhibition at 1 µM [4] [%] | inhibition at 15 µM [5] [%] | inhibition at 1 µM [6] [%] | inhibition at 3 µM [7] [%] | inhibition at 15 µM [8] [%] | inhibition at 3 µM [9] [%] | inhibition at 7 µM [10] [%] | inhibition at 1 µM [12] [%] | inhibition at 7 µM [13] [%] | inhibition at 15 µM [14] [%] | inhibition at 3 µM [15] [%] | IC50 [16] [µM] | RI [17] | IC50 [18] [µM] | RI [20] | also measured
1 | CC(=O)O[C@H]1[C@@H](OC(=O)c2ccccc2)C[C@](C)(O)C23OC(C)(C)C(C[C@H](OC(=O)c4ccco4)[C@]12C)[C@H]3OC(=O)c1ccc([N+](=O)[O-])cc1 (stereo partly drawn) | 26.4 | 6.4 | 10.8 | < 6 | 13.5 | 51.1 |  |  |  |  |  |  |  |  |  |  | inhibition at 7 µM [1]: 6%; inhibition at 3 µM [2]: 6%
2 | CC(=O)OC[C@@]12[C@@H](OC(C)=O)[C@@H](OC(C)=O)[C@@H]3OC(=O)[C@H](C)[C@@H](C)c4ncccc4C(=O)OC[C@@]4(C)OC1([C@H](OC(C)=O)C4[C@H](OC(C)=O)[C@@H]2OC(C)=O)[C@@]3(C)O |  |  |  | < 6 |  |  | < 6 | 6 | < 6 | < 6 | < 6 | < 6 |  |  |  |  | inhibition at 15 µM [11]: 6%
3 | COc1ccc(C(=O)O[C@@H]2C3C[C@H](OC(=O)c4ccco4)[C@]4(C)[C@@H](OC(C)=O)[C@@H](OC(=O)c5ccccc5)C[C@](C)(O)C24OC3(C)C)cc1 (stereo partly drawn) |  |  |  | < 6 |  | 11.8 |  | 6 | < 6 |  | < 6 | 6 |  |  |  |  | inhibition at 7 µM [1]: 6%; inhibition at 3 µM [2]: 6%
4 | CC(=O)O[C@@H]1C2C[C@H](OC(=O)c3ccco3)[C@]3(C)[C@@H](OC(C)=O)[C@@H](OC(=O)c4ccco4)C[C@](C)(O)C13OC2(C)C (stereo partly drawn) |  |  |  | < 6 |  |  | < 6 | 6 | < 6 | < 6 | < 6 | 6 |  |  |  |  | inhibition at 15 µM [11]: 6%
5 | CC(=O)OC[C@]12[C@@H](OC(=O)c3ccccc3)CC3[C@@H](OC(=O)c4ccccc4)C1(OC3(C)C)[C@@](C)(O)C[C@H](OC(C)=O)[C@@H]2OC(C)=O (stereo partly drawn) | 89.9 | 18 | 15.2 | < 6 | 77.5 | 90.9 |  |  |  |  |  |  | 20 | 10.2 | 39 | 5.2 | inhibition at 7 µM [19]: 11%; inhibition at 3 µM [21]: 6.9%
6 | CC(=O)OC[C@]12[C@@H](OC(=O)c3ccco3)CC3[C@@H](OC(=O)c4ccco4)C1(OC3(C)C)[C@@](C)(O)C[C@H](OC(C)=O)[C@@H]2OC(C)=O (stereo partly drawn) | 89.5 | 25.7 | 7.2 | < 6 | 79.6 | 94.3 | < 6 |  |  | < 6 |  |  | 11 | 8.7 | 33.3 | 2.9 | 
7 | CC(=O)O[C@H]1C[C@](C)(O)C23OC(C)(C)C(C[C@H](OC(=O)c4ccco4)[C@]2(C)[C@H]1OC(C)=O)[C@H]3OC(=O)c1ccco1 (stereo partly drawn) | 90.9 | 24.5 | 15.2 | < 6 | 83.5 | 94.4 | < 6 |  |  |  |  |  | 9 | 7.8 | 30 | 2.3 | inhibition at 7 µM [19]: 9.7%
